ChEMBL document CHEMBL4725463, “Vinyl Sulfone-Based Inhibitors of Nonstructural Protein 2 Block the Replication of Venezuelan Equine Encephalitis Virus” (ACS Med Chem Lett, 2020)

Assays:
[1] = Selectivity index, ratio of CC50 for cytotoxicity against african green monkey Vero cells to EC50 for antiviral activity against Venezuelan equine encephalitis virus Trinidad infected in Vero cells; type: toxicity, cell-based; conditions: read-out: Ratio CC50/EC50
[2] = Cytotoxicity against human SK-N-BE(2)-M17 cells; type: cell-based
[3] = target: Polyprotein P1234 (Venezuelan equine encephalitis virus) (UniProt P27282); assay: Inhibition of recombinant VEEV nsP2 expressed in Escherichia coli BL21(DE3) using V12 as substrate at 20 uM after 24 hrs by discontinuous gel assay relative to control
In short: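 VEEV nsP2 (1 μM) was exposed to compound at 20 μM in the presence of 10 μM V12 CFP-YFP FRET substrate. Protease inactivation was judged by cleavage of V12.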

[4] = tested on: Venezuelan equine encephalitis virus; assay: Antiviral activity against Venezuelan equine encephalitis virus TC-83 infected in mouse cortical neurons at MOI of 0.04 after 20 hrs by immunostaining based confocal microscopic analysis; type: functional, organism-based, Cortical neuron; conditions: strain TC-83, Cortical neurone
[5] = target: Polyprotein P1234 (Venezuelan equine encephalitis virus) (UniProt P27282); assay: Inhibition of recombinant VEEV nsP2 expressed in Escherichia coli BL21(DE3) using V12 as substrate at 0.9 uM after 24 hrs by discontinuous gel assay relative to control
In short: (§1)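 Recombinant tag-free VEEV nsP2 (1 μM) was incubated with the V12 CFP-YFP FRET substrate (10 μM) and compound in 50 mM HEPES pH 7.4 for 24 h at room temperature. Compound was tested at 3.6 to 0.03 μM in 2-fold steps. Uncut and cleaved V12 were resolved on gel, and percentage inhibition was estimated at 0.9 μM.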

[6] = Cytotoxicity against green monkey Vero cells; type: cell-based; conditions: chlorocebus sabaeus
[7] = target: Polyprotein P1234 (Venezuelan equine encephalitis virus) (UniProt P27282); assay: Inhibition of recombinant VEEV nsP2 expressed in Escherichia coli BL21(DE3) using V12 as substrate after 24 hrs by discontinuous gel assay; in short: as §1
[8] = Selectivity index, ratio of CC50 for cytotoxicity against mouse Neuro-2a cells to EC50 for antiviral activity against Venezuelan equine encephalitis virus TC-83 infected in mouse Neuro-2a cells; type: toxicity, cell-based; conditions: read-out: Ratio CC50/EC50
[9] = tested on: Venezuelan equine encephalitis virus; assay: Antiviral activity against Venezuelan equine encephalitis virus TC-83 infected in mouse Neuro-2a cells pretreated with compound for 2 hrs followed by viral infection at MOI of 3.5 and measured after 7 hrs by immunostaining based confocal microscopic analysis; type: functional, organism-based; conditions: strain TC-83, N2a
[10] = Selectivity index, ratio of CC50 for cytotoxicity against mouse cortical neurons to EC50 for antiviral activity against Venezuelan equine encephalitis virus TC-83 infected in mouse cortical neurons; type: toxicity; conditions: read-out: Ratio CC50/EC50
[11] = Cytotoxicity against mouse N2a cells; type: cell-based
[12] = Cytotoxicity against mouse cortical neurons; type: cell-based, Cortical neurone
[13] = tested on: Venezuelan equine encephalitis virus; assay: Antiviral activity against Venezuelan equine encephalitis virus Trinidad infected in Vero cells at MOI of 0.01 after 20 hrs by immunostaining based confocal microscopic analysis; type: functional, organism-based
[14] = Selectivity index, ratio of CC50 for cytotoxicity against human BE(2)-M17 cells to EC50 for antiviral activity against Venezuelan equine encephalitis virus TC-83 infected in human BE(2)-M17 cells; type: toxicity, cell-based; conditions: read-out: Ratio CC50/EC50
[15] = tested on: Venezuelan equine encephalitis virus; assay: Antiviral activity against Venezuelan equine encephalitis virus TC-83 infected in human BE(2)-M17 cells pretreated with compound for 2 hrs followed by viral infection at MOI of 1.2 and measured after 7 hrs by immunostaining based confocal microscopic analysis; type: functional, organism-based; conditions: strain TC-83, SK-N-BE(2)-M17
[16] = Selectivity index, ratio of CC50 for cytotoxicity against human HeLa cells to EC50 for antiviral activity against Venezuelan equine encephalitis virus Trinidad infected in HeLa cells; type: toxicity, cell-based; conditions: read-out: Ratio CC50/EC50
[17] = tested on: Venezuelan equine encephalitis virus; assay: Antiviral activity against Venezuelan equine encephalitis virus Trinidad infected in HeLa cells at MOI of 0.1 after 20 hrs by immunostaining based confocal microscopic analysis; type: functional, organism-based
[18] = Cytotoxicity against human HeLa cells; type: cell-based
[19] = tested on: Venezuelan equine encephalitis virus; assay: Antiviral activity against Venezuelan equine encephalitis virus IC-SH3 infected in VeroE6 cells pretreated with compound for 2 hrs followed by viral infection at MOI of 0.01 and measured after 20 hrs by immunostaining based confocal microscopic analysis; type: functional, organism-based; conditions: IC-SH3, Vero C1008
[20] = tested on: Venezuelan equine encephalitis virus; assay: Antiviral activity against Venezuelan equine encephalitis virus IC-SH3 infected in HeLa cells pretreated with compound for 2 hrs followed by viral infection at MOI of 0.1 and measured after 20 hrs by immunostaining based confocal microscopic analysis; type: functional, organism-based
[21] = Cytotoxicity against green monkey Vero C1008 cells; type: cell-based; conditions: chlorocebus sabaeus
[22] = Selectivity ratio of CC50 for cytotoxicity against human HeLa cells to EC50 for antiviral activity against Venezuelan equine encephalitis virus IC-SH3 infected in HeLa cells; type: toxicity, cell-based; conditions: read-out: Ratio CC50/EC50
[23] = Selectivity ratio of CC50 for cytotoxicity against green monkey VeroE6 cells to EC50 for antiviral activity against Venezuelan equine encephalitis virus IC-SH3 infected in VeroE6 cells; type: toxicity, cell-based; conditions: read-out: Ratio CC50/EC50

Chain of Polyprotein P1234 (Venezuelan equine encephalitis virus) (P27282 whole entry): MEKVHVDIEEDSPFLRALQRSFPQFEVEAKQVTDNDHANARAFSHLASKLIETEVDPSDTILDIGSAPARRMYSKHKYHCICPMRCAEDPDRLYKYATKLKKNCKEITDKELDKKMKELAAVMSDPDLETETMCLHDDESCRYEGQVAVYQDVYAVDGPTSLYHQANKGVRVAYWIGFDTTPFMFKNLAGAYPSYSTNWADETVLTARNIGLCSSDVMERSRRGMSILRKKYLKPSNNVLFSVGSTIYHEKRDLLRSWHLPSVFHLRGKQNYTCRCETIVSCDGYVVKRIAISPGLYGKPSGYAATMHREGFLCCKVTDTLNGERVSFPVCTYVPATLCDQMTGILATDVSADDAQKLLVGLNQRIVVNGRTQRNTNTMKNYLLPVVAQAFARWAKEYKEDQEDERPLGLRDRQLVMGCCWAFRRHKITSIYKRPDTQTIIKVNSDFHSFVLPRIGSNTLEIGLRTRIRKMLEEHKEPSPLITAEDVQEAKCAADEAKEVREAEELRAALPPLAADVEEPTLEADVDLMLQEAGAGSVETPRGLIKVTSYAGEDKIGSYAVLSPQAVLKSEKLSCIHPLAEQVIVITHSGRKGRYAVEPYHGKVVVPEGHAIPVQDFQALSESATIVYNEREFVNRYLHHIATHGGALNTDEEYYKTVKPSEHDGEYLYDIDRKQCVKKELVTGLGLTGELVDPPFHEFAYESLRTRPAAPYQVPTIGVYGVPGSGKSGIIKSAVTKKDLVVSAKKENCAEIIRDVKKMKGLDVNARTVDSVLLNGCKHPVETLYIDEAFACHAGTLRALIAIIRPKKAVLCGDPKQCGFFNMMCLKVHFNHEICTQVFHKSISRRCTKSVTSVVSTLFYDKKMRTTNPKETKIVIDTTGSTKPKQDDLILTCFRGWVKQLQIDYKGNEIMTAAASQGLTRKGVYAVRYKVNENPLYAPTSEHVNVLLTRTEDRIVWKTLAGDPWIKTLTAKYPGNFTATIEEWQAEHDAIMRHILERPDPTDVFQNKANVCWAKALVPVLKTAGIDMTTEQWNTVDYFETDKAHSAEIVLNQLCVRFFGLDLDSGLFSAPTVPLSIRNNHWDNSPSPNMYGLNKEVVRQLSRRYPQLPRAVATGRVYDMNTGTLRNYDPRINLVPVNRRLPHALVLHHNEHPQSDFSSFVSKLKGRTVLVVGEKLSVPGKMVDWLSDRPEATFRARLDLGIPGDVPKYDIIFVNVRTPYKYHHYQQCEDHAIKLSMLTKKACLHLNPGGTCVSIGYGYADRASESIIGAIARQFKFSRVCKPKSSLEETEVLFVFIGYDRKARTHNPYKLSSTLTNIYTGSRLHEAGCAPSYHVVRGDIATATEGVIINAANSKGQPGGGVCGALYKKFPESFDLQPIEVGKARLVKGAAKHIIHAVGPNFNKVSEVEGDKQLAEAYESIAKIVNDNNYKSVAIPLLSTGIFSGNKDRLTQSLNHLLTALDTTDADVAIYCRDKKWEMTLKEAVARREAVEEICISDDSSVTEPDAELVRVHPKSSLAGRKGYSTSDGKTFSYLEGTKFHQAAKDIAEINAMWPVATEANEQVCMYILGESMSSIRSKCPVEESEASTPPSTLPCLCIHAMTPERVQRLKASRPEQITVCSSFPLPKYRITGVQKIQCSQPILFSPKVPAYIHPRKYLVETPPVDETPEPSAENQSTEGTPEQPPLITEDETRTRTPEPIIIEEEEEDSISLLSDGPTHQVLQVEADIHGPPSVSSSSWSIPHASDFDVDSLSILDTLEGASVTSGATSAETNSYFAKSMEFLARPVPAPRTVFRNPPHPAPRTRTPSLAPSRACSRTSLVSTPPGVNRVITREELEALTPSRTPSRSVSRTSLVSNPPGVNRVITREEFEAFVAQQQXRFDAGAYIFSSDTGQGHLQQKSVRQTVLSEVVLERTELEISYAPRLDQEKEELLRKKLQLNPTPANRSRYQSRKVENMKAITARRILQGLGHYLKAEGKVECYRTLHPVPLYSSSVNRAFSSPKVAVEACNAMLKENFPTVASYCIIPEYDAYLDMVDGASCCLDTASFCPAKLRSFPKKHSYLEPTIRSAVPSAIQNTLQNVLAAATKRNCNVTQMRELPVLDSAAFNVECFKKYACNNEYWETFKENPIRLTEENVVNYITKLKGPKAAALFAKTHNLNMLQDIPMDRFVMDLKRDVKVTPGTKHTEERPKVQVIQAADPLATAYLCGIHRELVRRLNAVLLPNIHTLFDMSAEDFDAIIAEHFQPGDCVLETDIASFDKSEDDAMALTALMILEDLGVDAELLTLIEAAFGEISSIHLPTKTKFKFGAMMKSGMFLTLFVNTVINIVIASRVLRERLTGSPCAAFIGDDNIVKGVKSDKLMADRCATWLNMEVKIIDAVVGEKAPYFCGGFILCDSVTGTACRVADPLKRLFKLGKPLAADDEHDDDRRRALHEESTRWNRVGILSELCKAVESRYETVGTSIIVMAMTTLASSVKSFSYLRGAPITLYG

| Compound | CC50 [2] [µM] | selectivity ratio [8] | EC50 [9] [µM] | CC50 [11] [µM] | selectivity ratio [14] | EC50 [15] [µM] | CC50 [18] [µM] | EC50 [19] [µM] | EC50 [20] [µM] | CC50 [21] [µM] | other results |
| --- | --- | --- | --- | --- | --- | --- | --- | --- | --- | --- | --- |
| C[C@@H]1CC(C)(C)Nc2c(C(=O)NC/C=C/S(C)(=O)=O)cccc21 | > 25 | > 12 | 2 | > 25 | > 18 | 1.4 | – | – | – | – | selectivity ratio [1]: > 12; inhibition [3]: 100%; EC50 [4]: 8 µM; inhibition [5]: 39%; CC50 [6]: 30 µM; inhibition [7]: Dose-dependent effect; selectivity ratio [10]: 6; CC50 [12]: 48 µM; EC50 [13]: 2.4 µM; selectivity ratio [16]: > 19; EC50 [17]: 1.6 µM |
| COC(=O)CCCNC(=O)c1cccc2c1NC(C)(C)C[C@H]2C | – | – | – | – | – | – | > 30 | > 30 | > 30 | > 30 | – |
| O=C(N[C@H](/C=C/S(=O)(=O)c1ccccc1)Cc1ccccc1)c1cccc2cccnc12 | 16 | > 2 | 19 | 46 | 1 | 17 | – | – | – | – | – |
| COC(=O)CCCNC(=O)c1cc(C)cc2c1NC(C)(C)C=C2C | – | – | – | – | – | – | > 30 | > 30 | > 30 | > 30 | – |
| C[C@@H]1CC(C)(C)Nc2c(C(=O)N[C@@H](C)/C=C/S(C)(=O)=O)cccc21 | > 25 | > 7 | 3.7 | > 25 | > 7.5 | 3.3 | – | – | – | – | inhibition [3]: 100%; inhibition [5]: 71%; inhibition [7]: Dose-dependent effect |
| COC(=O)/C=C/CNC(=O)c1cccc2c1NC(C)(C)C[C@H]2C | 11 | > 1 | 22 | > 25 | – | > 25 | > 30 | 8.2 | 1.2 | > 30 | selectivity ratio [22]: > 26; selectivity ratio [23]: > 4 |
| COC(=O)/C=C/CNC(=O)c1cccc2c1NC(C)(C)C=C2C | 18.1 | – | > 25 | – | 1.5 | 4.5 | > 30 | 6.5 | 0.6 | 6.7 | selectivity ratio [22]: > 55; selectivity ratio [23]: > 5 |
| COC(=O)CCCNC(=O)c1cccc2c1NC(C)(C)C=C2C | – | – | – | – | – | – | > 30 | > 30 | > 30 | > 30 | – |
| COC(=O)/C=C/CNC(=O)c1c[nH]c2ccc(Br)cc12 | 12 | > 2 | 11 | > 25 | 4 | 3 | – | – | – | – | – |
| COC(=O)CCCNC(=O)c1cccc2c1NCCC2 | – | – | – | – | – | – | > 30 | > 30 | > 30 | > 30 | – |
| CN1CCN(C)/C(=N\c2ccc([N+](=O)[O-])cc2C(=O)Nc2ccccc2)C1 | > 2.25 | > 125 | 0.02 | > 2.5 | > 250 | 0.01 | – | – | – | – | – |
| CC1=CC(C)(C)Nc2c(C(=O)N[C@@H](C)/C=C/S(C)(=O)=O)cccc21 | > 25 | > 7.3 | 3.4 | > 25 | > 5 | 4.5 | – | – | – | – | inhibition [3]: 100%; EC50 [4]: 2.7 µM; inhibition [5]: 59%; inhibition [7]: Dose-dependent effect; selectivity ratio [10]: > 9.7; CC50 [12]: > 25 µM |
| CC1=CC(C)(C)Nc2c(C(=O)NC/C=C/S(C)(=O)=O)cccc21 | 19.6 | > 5 | 5 | 27 | > 9 | 2 | – | – | – | – | selectivity ratio [1]: 7; EC50 [4]: 6 µM; CC50 [6]: 30 µM; selectivity ratio [10]: > 4; CC50 [12]: > 25 µM; EC50 [13]: 5 µM; selectivity ratio [16]: > 22; EC50 [17]: 1.4 µM |
| C[C@@H]1CC(C)(C)Nc2c(C(=O)N[C@H](/C=C/S(C)(=O)=O)Cc3ccccc3)cccc21 | > 50 | > 4 | 13 | > 50 | > 5.4 | 9.3 | – | – | – | – | – |
| COC(=O)/C=C/CNC(=O)c1cccc2c1NCCC2 | – | – | – | – | – | – | > 30 | > 30 | 18 | > 30 | selectivity ratio [22]: > 2 |
| COC(=O)/C=C/CNC(=O)c1cc(C)cc2c1NC(C)(C)C=C2C | – | – | – | – | – | – | > 30 | 8.6 | 8.7 | > 30 | selectivity ratio [22]: > 4; selectivity ratio [23]: > 3.5 |
| CC1=CC(C)(C)Nc2c(C(=O)N[C@H](/C=C/S(C)(=O)=O)Cc3ccccc3)cccc21 | > 38 | > 4 | 13 | > 50 | > 2 | 17 | – | – | – | – | – |
